From ChEMBL document CHEMBL4033778, “Species-Selective Pyrimidineamine Inhibitors of Trypanosoma brucei S-Adenosylmethionine Decarboxylase” (J Med Chem, 2018)
Activity calls are given as the source filed them. The calls are words filed in the database; no cut-off is given here.

Columns and labels:
[1] = tested on: Trypanosoma brucei brucei; experiment: Antitrypanosomal activity against blood stream form Trypanosoma brucei brucei Lister 427 at 25 uM after 48 hrs by CellTiter-Glo assay; type: functional
How it was run: (§1)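 Bloodstream-form parasites grown in HMI-19 with fetal bovine serum, exposed 48 h to a 3-fold serial dilution (0.0038–25 μM or 0.015–100 μM final; 0.1% DMSO vehicle). Cell density read by ATP bioluminescence (CellTiter-Glo). Triplicate; EC50 from normalized response vs log concentration fit, bottom fixed at 0, Hill slope fixed at –8 when curve steepness gave ambiguous fit. Percent inhibition given at top concentration when <50%.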

[2] = molecular target: T1, S-adenosylmethionine decarboxylase proenzyme (Homo sapiens, UniProt P17707); experiment: Inhibition of recombinant human N-terminal His6-tagged AdoMetDC expressed in Escherichia coli BL21/DE3 cells at pH 7.2 by RapidFire-MS-based enzyme activity assay
T1 sequence (P17707 whole entry): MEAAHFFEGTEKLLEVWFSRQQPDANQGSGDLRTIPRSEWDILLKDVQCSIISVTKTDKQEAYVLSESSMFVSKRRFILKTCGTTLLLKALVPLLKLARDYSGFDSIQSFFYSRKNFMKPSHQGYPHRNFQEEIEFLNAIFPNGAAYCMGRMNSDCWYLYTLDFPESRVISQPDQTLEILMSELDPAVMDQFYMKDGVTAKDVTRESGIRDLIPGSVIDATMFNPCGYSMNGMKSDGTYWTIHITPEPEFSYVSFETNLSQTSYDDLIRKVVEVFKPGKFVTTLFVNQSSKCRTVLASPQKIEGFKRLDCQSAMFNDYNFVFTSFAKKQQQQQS

[3] = Inhibition of recombinant Trypanosoma brucei N-terminal His6-tagged AdoMetDC/prozyme hetrodimer expressed in Escherichia coli BL21/DE3 cells at pH 7.2 by RapidFire-MS-based enzyme activity assay
[4] = molecular target: T2, S-adenosylmethionine decarboxylase proenzyme (Homo sapiens) (UniProt P17707); experiment: Inhibition of recombinant human N-terminal His6-tagged AdoMetDC expressed in Escherichia coli BL21/DE3 cells at 63 uM at pH 7.2 by RapidFire-MS-based enzyme activity assay
T2 sequence (whole entry): T1 sequence (P17707 whole entry)

[5] = Selectivity ratio of IC50 for recombinant human N-terminal His6-tagged AdoMetDC expressed in Escherichia coli BL21/DE3 cells to IC50 for recombinant Trypanosoma brucei N-terminal His6-tagged AdoMetDC/prozyme hetrodimer expressed in Escherichia coli BL21/DE3 cells
How it was run: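 Both enzymes assayed at pH 7.2 by RapidFire–MS, monitoring decarboxylated AdoMet. Inhibitor run as a 3-fold dilution series from 0.01 to 180 μM final, with 2% DMSO final. Data normalized to 0.5 μM Genz-644131 as full inhibition. IC50 fitted with bottom fixed at 0 and Hill slope fixed at −1, triplicate. Ratio is human IC50 over parasite IC50.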

[6] = molecular target: T2, S-adenosylmethionine decarboxylase proenzyme (Homo sapiens); experiment: Inhibition of recombinant human N-terminal His6-tagged AdoMetDC expressed in Escherichia coli BL21/DE3 cells at 180 uM at pH 7.2 by RapidFire-MS-based enzyme activity assay
[7] = tested on: Trypanosoma brucei brucei; experiment: Antitrypanosomal activity against bloodstream form Trypanosoma brucei brucei Lister 427 after 48 hrs by CellTiter-Glo assay; type: functional; settings: Lister 427, 48 h; how it was run: as §1
[8] = molecular target: T3, S-adenosylmethionine decarboxylase proenzyme (Trypanosoma brucei brucei) (UniProt P50244); experiment: Inhibition of AdoMetDC in bloodstream form Trypanosoma brucei brucei Lister 427 assessed as increase in prozyme level at 1.5 times EC50 after 24 hrs by Western blot method
T3 sequence (whole entry): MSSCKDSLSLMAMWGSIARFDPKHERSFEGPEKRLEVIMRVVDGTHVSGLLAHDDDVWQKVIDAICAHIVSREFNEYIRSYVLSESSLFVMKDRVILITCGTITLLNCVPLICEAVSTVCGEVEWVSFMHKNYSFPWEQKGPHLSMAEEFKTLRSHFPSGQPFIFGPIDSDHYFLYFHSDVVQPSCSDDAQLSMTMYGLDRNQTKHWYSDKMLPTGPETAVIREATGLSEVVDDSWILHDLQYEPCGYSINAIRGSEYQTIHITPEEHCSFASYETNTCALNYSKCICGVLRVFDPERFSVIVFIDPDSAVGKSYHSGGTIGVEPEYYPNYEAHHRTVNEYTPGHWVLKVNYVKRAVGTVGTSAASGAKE

[9] = tested on: Trypanosoma brucei brucei; experiment: Antitrypanosomal activity against blood stream form Trypanosoma brucei brucei Lister 427 at 100 uM after 48 hrs by CellTiter-Glo assay; type: functional; how it was run: as §1
[10] = Inhibition of recombinant Trypanosoma brucei N-terminal His6-tagged AdoMetDC/prozyme hetrodimer expressed in Escherichia coli BL21/DE3 cells at pH 6.8 by RapidFire-MS-based enzyme activity assay
Trypanosoma brucei [11] = experiment: Inhibition of recombinant Trypanosoma brucei N-terminal His6-tagged AdoMetDC/prozyme hetrodimer expressed in Escherichia coli BL21/DE3 cells at 63 uM at pH 7.2 by RapidFire-MS-based enzyme activity assay
How it was run: (§2)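 Steady-state decarboxylation of S-adenosyl-L-methionine by purified TbAdoMetDC/prozyme at pH 7.2; decarboxylated AdoMet product read by RapidFire–MS. Inhibitor added from DMSO to 2% final DMSO. Percent inhibition reported at the top tested concentration when mean inhibition stayed below 50%; triplicate.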

Trypanosoma brucei [12] = experiment: Inhibition of recombinant Trypanosoma brucei N-terminal His6-tagged AdoMetDC/prozyme hetrodimer expressed in Escherichia coli BL21/DE3 cells at 21 uM at pH 7.2 by RapidFire-MS-based enzyme activity assay; how it was run: as §2
Trypanosoma brucei [13] = experiment: Inhibition of recombinant Trypanosoma brucei N-terminal His6-tagged AdoMetDC/prozyme hetrodimer expressed in Escherichia coli BL21/DE3 cells at 180 uM at pH 7.2 by RapidFire-MS-based enzyme activity assay; how it was run: as §2
[14] = Inhibition of recombinant Trypanosoma brucei N-terminal His6-tagged AdoMetDC/prozyme hetrodimer expressed in Escherichia coli BL21/DE3 cells at pH 7.7 by RapidFire-MS-based enzyme activity assay
Liver [15] = experiment: Metabolic stability in CD-1 mouse pooled liver microsomes at 1 uM in presence of NADPH measured up to 30 mins by LC-MS/MS method; type: ADME, microsome; settings: 0.5 h
human MDR1 (P-gp) = experiment: Apparent permeability from basolateral side to apical side in MDCK2 harboring human MDR1 cells in absence of Pgp inhibitor GF120918 at 10 to 20 uM after 60 mins by LC-MS/MS method; type: ADME, cell-based, Canis lupus familiaris, MDCK-II; settings: dog, MDCK-MDR1
How it was run: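 MDCKII-hMDR1 monolayer permeability measured with or without Pgp inhibitor GF120918.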

Trypanosoma brucei [16] = experiment: Ratio of IC50 for recombinant Trypanosoma brucei N-terminal His6-tagged AdoMetDC/prozyme hetrodimer expressed in Escherichia coli BL21/DE3 cells at pH 7.7 to IC50 for recombinant Trypanosoma brucei N-terminal His6-tagged AdoMetDC/prozyme hetrodimer expressed in Escherichia coli BL21/DE3 cells at pH 6.8
Liver [17] = experiment: Metabolic stability in mixed gender human pooled liver microsomes at 1 uM in presence of NADPH measured up to 30 mins by LC-MS/MS method; type: ADME, microsome; settings: 0.5 h
Trypanosoma brucei [18] = experiment: (§3) Reversible inhibition of recombinant Trypanosoma brucei N-terminal His6-tagged AdoMetDC/prozyme hetrodimer expressed in Escherichia coli BL21/DE3 cells using S-adenosyl-L-methionine as substrate preincubated for 30 mins followed by 100 fold dilution and substrate addition measured every 5 mins by RapidFire-mass spectrometry
[19] = as §3, with “Competitive” for “Reversible”, “by” for “by 100 fold dilution and”, “double-reciprocal Lineweaver-Burk plot analysis” for “RapidFire-mass spectrometry”

With `Cc1cc(Nc2cc(Cl)ccc2C)nc(N)n1` the Activity [1] was 28%, the IC50 [2] was > 180 µM and the IC50 [3] was > 180 µM.
Work on `Cc1cc(Nc2cc(Cl)cc(-c3ccccc3)c2)nc(N)n1` yielded an inhibition [4] of 30% and an IC50 [3] of 3.3 µM.
`Cc1cc(Nc2cc(Br)cc(OCC(F)(F)F)c2)nc(N)n1` gave an IC50 [2] of 44 µM, a Ratio IC50 [5] of 27 and an IC50 [3] of 1.6 µM.
With `Cc1cc(Nc2cc(Br)cc(Br)c2)nc(N)n1` the inhibition [6] was 31%, the Ratio IC50 [5] was > 100 and the IC50 [3] was 1.9 µM.
`C=CCOc1cc(Br)cc(Nc2cc(C)nc(N)n2)c1` showed an inhibition [6] of 28%, an IC50 [7] of 4.4 µM and an IC50 [3] of 4.5 µM.
With `Cc1cc(Nc2cccc(Cl)c2Cl)nc(N)n1` the Activity [1] was 27%, the IC50 [2] was > 180 µM and the IC50 [3] was 137 µM.
With `Cc1cc(Nc2cc(Cl)cc(Cl)c2)ncn1` the IC50 [2] was > 180 µM, the inhibition [8] was “inactive” and the IC50 [3] was > 180 µM.
In the case of `Cc1cc(Nc2cc(Cl)cc(Cl)c2O)nc(N)n1`, the IC50 [2] is reported as > 180 µM, the IC50 [3] is reported as 37 µM and the Activity [9] is reported as 26%.
`Cc1cc(Nc2cc(Cl)cc(-c3ccoc3)c2)nc(N)n1` showed an inhibition [6] of 30%, an IC50 [7] of 7.1 µM and an IC50 [3] of 7.4 µM.
For `Nc1cc(Nc2cc(Cl)cc(Cl)c2)nc(N)n1`, the IC50 [10] was 5.8 µM, the IC50 [2] was > 180 µM and the IC50 [3] was 48 µM.
In the case of `Cc1cc(Nc2cc(Cl)cc(-c3cc4ccccc4o3)c2)nc(N)n1`, the inhibition (Trypanosoma brucei [11]) is reported as 23% and the IC50 [2] is reported as > 63 µM.
In the case of `Nc1nc(Nc2cc(Cl)cc(Cl)c2)cc(-c2ccccc2)n1`, the inhibition (Trypanosoma brucei [12]) is reported as 24% and the IC50 [2] is reported as > 21 µM.
With `Cc1cc(Nc2ccc(F)c(F)c2)nc(N)n1` the Activity [1] was 25%, the inhibition (Trypanosoma brucei [13]) was 33% and the IC50 [2] was > 180 µM.
In the case of `Cc1cc(Nc2cc(C(F)(F)F)ccc2Cl)nc(N)n1`, the Activity [1] is reported as 28%, the IC50 [2] is reported as > 180 µM and the IC50 [3] is reported as 199 µM.
In the case of `Cc1cc(Nc2ccc(Cl)cc2)nc(N)n1`, the Activity [1] is reported as 28%, the IC50 [2] is reported as > 180 µM and the IC50 [3] is reported as > 180 µM.
For `Cc1cc(Nc2cc(Cl)cc(-c3ccc(F)c(Cl)c3)c2)nc(N)n1`, the IC50 [7] was 3.2 µM, the IC50 [2] was > 180 µM and the IC50 [3] was 157 µM.
With `Cc1cc(Nc2ccc(Br)cc2F)nc(N)n1` the Activity [1] was 25%, the IC50 [2] was > 180 µM and the IC50 [3] was > 180 µM.
For `Cc1cc(Nc2cc(Cl)cc(-c3cncs3)c2)nc(N)n1`, the inhibition (Trypanosoma brucei [12]) was 42% and the IC50 [2] was > 21 µM.
In the case of `Cc1cc(Nc2cc(Cl)cc(Cl)c2)nc(N)n1`, the IC50 [14] is reported as 30 µM, the Stability (Liver [15]) is reported as “Unstable” and the inhibition [6] is reported as 27%. It also gave an IC50 [10] of 0.5 µM, a Papp B→A at 1 h, up to 20 µM (human MDR1 (P-gp)) of 13.5 ×10⁻⁶ cm/s and a Ratio IC50 (Trypanosoma brucei [16]) of 60. The Stability (Liver [17]) was “Unstable”, the inhibition (Trypanosoma brucei [18]) was “Active” and the Ki [19] was 2.6 µM. For the same compound, the inhibition [8] was “Active” and the IC50 [3] was 3.7 µM.
In the case of `Nc1nc(Cl)cc(Nc2cc(Cl)cc(Cl)c2)n1`, the IC50 [2] is reported as > 180 µM, the inhibition [8] is reported as “inactive” and the IC50 [3] is reported as > 180 µM.
In the case of `Cc1cc(Nc2cc(Cl)c(F)c(Cl)c2)nc(N)n1`, the Ratio IC50 [5] is reported as > 100 and the IC50 [3] is reported as 1.5 µM.
For `Cc1cc(Nc2cc(Cl)ccc2Cl)nc(N)n1`, the Activity [1] was 23%, the IC50 [2] was > 180 µM and the IC50 [3] was 115 µM.
For `Cc1cc(Nc2ccc(Cl)cc2Cl)nc(N)n1`, the Activity [1] was 28%, the IC50 [2] was > 180 µM and the IC50 [3] was > 180 µM.
For `CC(=O)c1ccc(-c2cc(Cl)cc(Nc3cc(C)nc(N)n3)c2)cc1`, the inhibition (Trypanosoma brucei [12]) was 28% and the IC50 [2] was > 21 µM.
For `Nc1nccc(Nc2cc(Cl)cc(Cl)c2)n1`, the IC50 [2] was > 180 µM, the inhibition [8] was “Active” and the IC50 [3] was 13 µM.
For `Cc1cc(Nc2cccc(Cl)c2C)nc(N)n1`, the Activity [1] was 29%, the IC50 [2] was > 180 µM and the IC50 [3] was > 180 µM.
